Calls of active or inactive are those of the source. The rule behind the calls is not given here.
Assays:
Bacillus subtilis = assay: Antibacterial activity against Bacillus subtilis 168; format: functional; details: subsp. subtilis str. 168
Listeria monocytogenes [1] = assay: Antibacterial activity against Listeria monocytogenes ATCC 19115; format: functional
Acinetobacter baumannii = assay: Antibacterial activity against Acinetobacter baumannii ATCC 19606; format: functional
Enterobacter cloacae = assay: Antibacterial activity against Enterobacter cloacae ATCC 13047; format: functional; details: subsp. cloacae ATCC 13047
Escherichia coli = assay: Antibacterial activity against Escherichia coli MC1061; format: functional
Outline: (§1)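 Values were set in μM and converted to μg/mL for presentation. Amikacin, ampicillin and ofloxacin served as positive controls.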

Klebsiella pneumoniae = assay: Antibacterial activity against Klebsiella pneumoniae ATCC 27736; format: functional
Pseudomonas aeruginosa [2] = assay: Antibacterial activity against Pseudomonas aeruginosa ATCC 27853; format: functional
[3] = Antibacterial activity against Salmonella enterica ATCC 14028; format: functional
[4] = test system: Mycolicibacterium smegmatis; assay: Antimycobacterial activity against Mycobacterium smegmatis MC2 155; format: functional; details: str. MC2 155; outline: as §1
Candida albicans [5] = assay: Antifungal activity against Candida albicans ATCC 1003; format: functional
[6] = Antifungal activity against fluconazole/itraconazole/voriconazole-resistant Candida albicans ATCC 1237; format: functional
[7] = Antifungal activity against fluconazole/itraconazole/voriconazole-susceptible Candida albicans ATCC 2310; format: functional
[8] = Antifungal activity against fluconazole/itraconazole/voriconazole-susceptible Candida albicans ATCC 2876; format: functional
[9] = Antifungal activity against fluconazole/itraconazole/voriconazole-resistant Candida albicans ATCC 10231; format: functional
[10] = Antifungal activity against fluconazole/itraconazole/voriconazole-resistant Candida albicans ATCC 64124; format: functional
[11] = Antifungal activity against fluconazole/itraconazole/voriconazole-resistant Candida albicans ATCC 90819; format: functional
Listeria monocytogenes [12] = assay: Antibacterial activity against Listeria monocytogenes ATCC 19115 at 0.5 times MIC after […] serial passages; format: functional
Outline: (§2)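 Multi-step resistance selection with serial sub-culture of bacteria at sub-inhibitory compound concentrations for 15 passages. MIC was redetermined after each passage to follow any increase over the starting value. Amikacin was run in parallel as reference.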

Enterococcus [13] = assay: Antibacterial activity against vancomycin-resistant Enterococcus at 0.5 times MIC after […] serial passages; format: functional; outline: as §2
Candida albicans [14] = assay: Induction of intracellular ROS production in Candida albicans ATCC 10231 at 1 to 2 times MIC after 1 hr by DCFH-DA probe based fluorescence microscopic analysis; format: functional, cell-based
Outline: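 C. albicans ATCC 10231 was exposed for 1 h at 35 °C, with untreated cells as negative control and 1 mM H2O2 as positive control. Cells were then stained with DCFH-DA (20 μg/mL), and intracellular ROS was read by fluorescence microscopy.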

[15] = Cytotoxicity against human A549 cells assessed as reduction in cell survival; format: toxicity, cell-based
[16] = Cytotoxicity against human BEAS2B cells assessed as reduction in cell survival; format: toxicity, cell-based; details: beas-2b
Staphylococcus aureus [17] = assay: Antibacterial activity against methicillin-resistant Staphylococcus aureus; format: functional; outline: as §1
Listeria monocytogenes [18] = assay: Ratio of MIC for Listeria monocytogenes ATCC 19115 after and before 15 serial passages at 0.5 times MIC; format: functional; outline: as §2
Staphylococcus aureus [19] = assay: Ratio of MIC for methicillin-resistant Staphylococcus aureus after and before 15 serial passages at 0.5 times MIC; format: functional; outline: as §2
Enterococcus [20] = assay: Ratio of MIC for vancomycin-resistant Enterococcus after and before 15 serial passages at 0.5 times MIC; format: functional; outline: as §2
Pseudomonas aeruginosa [21] = assay: Ratio of MIC for Pseudomonas aeruginosa ATCC 27853 after and before 15 serial passages at 0.5 times MIC; format: functional; outline: as §2
Candida albicans [22] = assay: Ratio of MIC for Candida albicans ATCC 10231 after and before 13 serial passages at 0.5 times MIC; format: functional
Enterococcus [23] = assay: Antibacterial activity against vancomycin-resistant Enterococcus; format: functional; outline: as §1

Q: Which MIC (Bacillus subtilis) does the source give for `Cl.N=C(N)N/N=C/c1ccc(-c2ccc(/C=N/Nc3ccccc3Cl)cc2)cc1` here?
A: > 500 µM

Q: And the MIC (Listeria monocytogenes [1])?
A: 1 to 2 µM

Q: What about the MIC (Acinetobacter baumannii) of the same compound?
A: > 500 µM

Q: What about the MIC (Enterobacter cloacae) of the same compound?
A: > 500 µM

Q: And the MIC (Escherichia coli)?
A: > 500 µM

Q: And the MIC (Klebsiella pneumoniae)?
A: > 500 µM

Q: What about the MIC (Pseudomonas aeruginosa [2]) of the same compound?
A: > 500 µM

Q: And the MIC [3]?
A: > 500 µM

Q: What about the MIC [4] of the same compound?
A: 3.9 µM

Q: What about the MIC (Candida albicans [5]) of the same compound?
A: 4.6 µM

Q: And the MIC [6]?
A: 9.2 µM

Q: What about the MIC [7] of the same compound?
A: 4.6 µM

Q: What about the MIC [8] of the same compound?
A: 4.6 µM

Q: What about the MIC [9] of the same compound?
A: 4.6 µM

Q: What about the MIC [10] of the same compound?
A: 9.2 µM

Q: And the MIC [11]?
A: 4.6 µM

Q: And the Activity (Listeria monocytogenes [12])?
A: Active

Q: What about the Activity (Enterococcus [13]) of the same compound?
A: Active

Q: What about the Activity (Candida albicans [14]) of the same compound?
A: Active

Q: And the IC50 [15]?
A: 2.8 µg/mL

Q: And the IC50 [16]?
A: 2.3 µg/mL

Q: Which results are given for `C/C(=N\NC(=N)N)c1ccc2c(c1)Cc1cc(/C(C)=N/NC(=N)N)ccc1-2.Cl.Cl`?
A: MIC (Bacillus subtilis): 7.8 µM; MIC (Listeria monocytogenes [1]): < 0.5 µM; MIC (Staphylococcus aureus [17]): 1 to 2 µM; MIC (Acinetobacter baumannii): 500 µM; MIC (Enterobacter cloacae): 500 µM; MIC (Escherichia coli): 500 µM; MIC (Klebsiella pneumoniae): 31.3 to 62.5 µM; MIC (Pseudomonas aeruginosa [2]): 1 to 2 µM; MIC [3]: 3.9 µM; MIC (Candida albicans [5]): 2.3 µM; MIC [6]: 4.6 µM; MIC [7]: 2.3 µM; MIC [8]: 2.3 µM; MIC [9]: 2.3 to 4.6 µM; MIC [10]: 2.3 µM; MIC [11]: 4.6 µM; fold change (FC) (Listeria monocytogenes [18]): 1; fold change (FC) (Staphylococcus aureus [19]): 1; fold change (FC) (Enterococcus [20]): 1; fold change (FC) (Pseudomonas aeruginosa [21]): 1; fold change (FC) (Candida albicans [22]): 2; Activity (Candida albicans [14]): Active; IC50 [15]: 2.5 µg/mL; IC50 [16]: 1.8 µg/mL

Q: What does the source list for `C/C(=N\NC(=N)N)c1ccc(CCc2ccc(/C(C)=N/NC(=N)N)cc2)cc1.Cl.Cl`?
A: MIC (Bacillus subtilis): > 500 µM; MIC (Listeria monocytogenes [1]): 1 µM; MIC (Staphylococcus aureus [17]): 1 to 2 µM; MIC (Enterococcus [23]): 1 µM; MIC (Acinetobacter baumannii): > 500 µM; MIC (Enterobacter cloacae): > 500 µM; MIC (Escherichia coli): > 500 µM; MIC (Klebsiella pneumoniae): > 500 µM; MIC (Pseudomonas aeruginosa [2]): > 500 µM; MIC [3]: > 500 µM; MIC [4]: 1 µM; MIC (Candida albicans [5]): 34.6 µM; MIC [6]: 34.6 µM; MIC [7]: 69.3 µM; MIC [8]: 8.6 µM; MIC [9]: 17.3 µM; MIC [10]: > 69.3 µM; MIC [11]: 17.3 µM; fold change (FC) (Listeria monocytogenes [18]): 8; fold change (FC) (Staphylococcus aureus [19]): 4 - 16; fold change (FC) (Enterococcus [20]): 16; IC50 [15]: 2.9 µg/mL; IC50 [16]: 1.8 µg/mL

Reference: ChEMBL document CHEMBL3871280, “Bis(N-amidinohydrazones) and N-(amidino)-N'-aryl-bishydrazones: New classes of antibacterial/antifungal agents” (Bioorg Med Chem, 2017)
